Data published in ChEMBL document CHEMBL4385665, “Synthesis of N-arylindazole-3-carboxamide and N-benzoylindazole derivatives and their evaluation against α-MSH-stimulated melanogenesis” (Bioorg Med Chem Lett, 2019).

Tests used:
B16 [1] = assay: Inhibition of alpha-MSH-stimulated melanogenesis in mouse B16 cells assessed as reduction in melanin production incubated for 3 days; type: functional, cell-based; details: B16, 72 h
Outline: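 B16 melanoma cells stimulated with α-MSH (100nM) and incubated with test agent for three days. Melanin released into the culture medium was quantified by sample absorbance against a synthetic melanin standard, and IC50 values were derived from inhibition of melanin formation.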

B16 [2] = assay: Potency index, ratio of IC50 for arbutin to IC50 for test compound for inhibition of alpha-MSH-stimulated melanogenesis in mouse B16 cells assessed as reduction in melanin production incubated for 3 days; type: functional

IC50 (B16 [1])	Structure (SMILES)	Ratio IC50 (B16 [2])
18 µM	O=C(Nc1ccc(O)cc1)c1n[nH]c2ccccc12	
35 µM	O=C(Nc1cccc(O)c1)c1n[nH]c2ccccc12	
28 µM	Cc1cccc(C(=O)n2ncc3cc([N+](=O)[O-])c(Br)cc32)c1	
93 µM	O=C(Nc1ccc(Cl)cc1)c1n[nH]c2ccccc12	
15 µM	O=C(Nc1ccc(C(F)(F)F)cc1)c1n[nH]c2ccccc12	4
7 µM	O=C(c1ccccc1Cl)n1ncc2cc([N+](=O)[O-])ccc21	9
13 µM	O=C(Nc1ccc(OC(F)(F)F)cc1)c1n[nH]c2ccccc12	5
64 µM	OC[C@H]1O[C@@H](Oc2ccc(O)cc2)[C@H](O)[C@@H](O)[C@@H]1O [ARBUTIN]	
40 µM	O=C(Nc1ccccc1)c1n[nH]c2ccccc12	
51 µM	O=C(c1ccccc1)n1ncc2cc([N+](=O)[O-])ccc21	
20 µM	COc1ccc(NC(=O)c2n[nH]c3ccccc23)cc1	
36 µM	COc1cccc(NC(=O)c2n[nH]c3ccccc23)c1	
16 µM	COc1ccccc1NC(=O)c1n[nH]c2ccccc12	4
55 µM	O=C(Cc1cccs1)n1ncc2cc([N+](=O)[O-])ccc21	
69 µM	COC(=O)c1ccc(NC(=O)c2n[nH]c3ccccc23)cc1	
38 µM	Cc1ccc(NC(=O)c2n[nH]c3ccccc23)cc1	
21 µM	O=C(Nc1ccccc1O)c1n[nH]c2ccccc12	
60 µM	O=C(c1ccc(Cl)cc1)n1ncc2cc([N+](=O)[O-])ccc21	
32 µM	O=C(c1ccccc1)n1ncc2cc([N+](=O)[O-])c(Br)cc21	
15 µM	Cc1cccc(NC(=O)c2n[nH]c3ccccc23)c1	
77 µM	Cc1cccc(C(=O)n2ncc3cc([N+](=O)[O-])ccc32)c1	
25 µM	O=C(c1ccccc1Cl)n1ncc2cc([N+](=O)[O-])c(Br)cc21	4
